Compound activity: PubChem, Broad Institute
Hits are enriched below; roughly 2.5% of the tested compounds scored in any of these assays.
Dyrk1A ADPGlo: rat Dyrk1A kinase inhibitors, primary screen, biochemical, single point, plate reader; Dual specificity tyrosine-phosphorylation-regulated kinase 1A (Rattus norvegicus), Q63470; ADP-Glo luminescence, NFATc1 peptide; inhibition, % at 12.5 µM; 310,000 compounds, 0.43% hits; AID 504441, 2011
NSD2 inh: NSD2 histone methyltransferase inhibitors, primary screen, biochemical, AlphaScreen, single concentration, set 2; 310,000 compounds, 0.54% hits; AID 743445, 2014; NSD2 peptide methylation, 120 min; inhibition, % at 12.5 µM; Histone-lysine N-methyltransferase NSD2 (Homo sapiens), O96028
dFosB activator: activators of delta FosB homodimer, primary screen, biochemical, fluorescence polarization, TAMRA-CDK5 oligo, single point; Protein FosB (Mus musculus), P13346; purified delta FosB; percent of positive-control signal above neutral wells; activation, % at 25 µM; 340,000 compounds, 0.99% hits;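 active = mean activation above about 17%, with every replicate also reaching it, limit read from the data, passing the limit was not always enough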
Target sequence (P13346 whole entry, looked up): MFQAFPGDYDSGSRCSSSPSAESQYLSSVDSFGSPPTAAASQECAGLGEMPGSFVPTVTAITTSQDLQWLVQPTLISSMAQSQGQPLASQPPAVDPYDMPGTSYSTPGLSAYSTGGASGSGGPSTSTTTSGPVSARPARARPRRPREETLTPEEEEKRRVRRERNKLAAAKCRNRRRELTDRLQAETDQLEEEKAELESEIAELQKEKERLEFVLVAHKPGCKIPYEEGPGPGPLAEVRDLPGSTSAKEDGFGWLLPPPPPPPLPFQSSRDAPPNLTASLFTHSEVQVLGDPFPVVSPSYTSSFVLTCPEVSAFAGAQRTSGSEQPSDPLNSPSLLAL
SR-BI uptake up: activators of SR-BI mediated DiI-HDL uptake, primary screen, ldlA[mSR-BI] CHO cells, DiI fluorescence. 3 h; 100 = double the neutral-control signal. activation, % at 12.5 µM. 320,000 compounds, 0.096% hits;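 active = mean replicate activation of at least 60% and every replicate at or above 60%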
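Material: SR-BI-overexpressing, LDLR-lacking CHO cells; schedule: compound exposure 3 h, 37 °C; reagent: DiI-labelled HDL at 10 µg/mL final; technique: bottom-read fluorescence, 550/595 nm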
SR-BI DiI inh: inhibitors of SR-BI mediated HDL lipid uptake, primary screen, ldlA[mSR-BI] cells, fluorescence, single point; Scavenger receptor class B member 1 (Mus musculus), Q61009; ldlA[mSR-BI] CHO cells, DiI-HDL uptake fluorescence, 3 h; inhibition, % at 12.5 µM; 320,000 compounds, 0.96% hits; AID 488896, 2010;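 active = mean replicate inhibition of at least 70% and a set share of replicates each scoring 70 or more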
CDK5 p35 inh: inhibitors of human CDK5/p35 kinase, primary screen, biochemical, single concentration | Cyclin-dependent kinase 5 (Homo sapiens) + Cyclin-dependent kinase 5 activator 1 (Homo … | Recombinant CDK5/p35, ADP-Glo luminescence, 60 min | inhibition, % at 10 µM | 330,000 compounds, 0.01% hits;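 active = highest replicate inhibition of at least 50% and at least 75% of replicates reaching 50%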
Dyrk1A artifact: ADP-Glo luciferase interference without Dyrk1A, dose response, artefact control for Dyrk1A inhibitor project, biochemical, luminescence, cherry-pick, set 02; AC50, µM (top dose mostly 12 µM); shares compounds with Dyrk1A ADPGlo; 1,300 tested, under 10 active; ADP-Glo luciferase artifact assay, no Dyrk1A;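 active = fitted half-maximal dose AC50 no more than ten times the top valid tested dose, with luminescence dropping as dose rises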
Hits are given with their value; – = inactive; · = not tested or not shown; ! = a repeat was not active. Rule as the data show it, unless noted: active = inhibition above about 50%; inactive = the rest.

SMILES | Dyrk1A ADPGlo | NSD2 inh | dFosB activator | SR-BI uptake up | SR-BI DiI inh | CDK5 p35 inh | Dyrk1A artifact
CC(=O)NCCn1c(SCC(=O)NCc2ccco2)nc2ccccc2c1=O | – | – | – | – | – | – | ·
CCC1COCCS(=O)(=O)N1Cc1ccccc1 (stereo unspecified) | 55 | · | – | – | – | – | –
CCOCC(=O)Nc1nc2c(s1)C(=O)CC(C)(C)C2 | 57 | · | – | – | – | – | –
CCN(C(=O)CN1CC(C)OC(C)C1)c1c(N)n(Cc2ccccc2)c(=O)[nH]c1=O (stereo unspecified) | – | – | – | – | – | – | ·
COc1ccc(NC(=O)/C=C/c2ccccc2[N+](=O)[O-])c(OC)c1 | – | – | – | – | – | – | ·
Cc1cc(C(=O)N/N=C/c2c(C)nn(-c3ccccc3)c2C)n[nH]1 | – | – | – | – | – | – | ·
O=C(COC(=O)c1ccc2c(=O)n3c(nc2c1)CCC3)NC1CCS(=O)(=O)C1 (stereo unspecified) | – | – | – | – | – | – | ·
CCCNc1c(NS(=O)(=O)c2ccc(C(C)(C)C)cc2)c(=O)oc2ccccc12 | – | – | – | – | – | – | ·
O=C(NCC1CCCN(C(=O)c2cc(Cl)ccc2F)C1)c1ccc(F)cc1 (stereo unspecified) | – | – | – | – | – | – | ·
NC(=O)NC(Cc1ccccc1)C(=O)NNC(=O)COc1ccccc1Cl (stereo unspecified) | – | – | – | – | – | – | ·
O=C(O)c1ccc(NC(=O)c2cn(-c3ccccc3)nc2-c2ccccc2)cc1 | – | – | – | – | – | – | ·
CCOCc1c(C(=O)Nc2ccc3nc(N4CCOCC4)sc3c2)oc2ccccc12 | – | – | – | – | – | – | ·
O=C(Nc1cccc(Cl)c1)c1ccc2ncsc2c1 | – | – | – | – | – | – | ·
Oc1c(Cl)c(Cl)c2ncccc2c1Cl | 55 | – | – | – | – | – | –
CC(C)Oc1ccc(C2CNC(=O)C2)cc1 (stereo unspecified) | 54 | · | – | – | – | – | –
O=C1OCC/C1=C\c1ccc(O)cc1 | 92 | · | – | · | · | – | –
COc1ccc(NC(=O)NNC(=O)COc2ccc3cc(Br)ccc3c2)cc1 | – | – | – | – | – | – | ·
CC(=O)N1CCSc2ccc(S(=O)(=O)NCc3ccc(F)cc3)cc21 | – | – | – | – | – | – | ·
N=c1oc2cc(O)ccc2cc1C(=O)Nc1ccc(F)cc1 | 53 | – | – | – | – | – | –
Cc1cccc(C(C)n2nnc3ccccc32)c1O (stereo unspecified) | 57 | · | – | – | – | – | –
O=C(/C=C/c1cccc(Cl)c1)Nc1ncccn1 | – | – | – | – | – | – | ·
O=C(Nc1nc2ccc(Cl)cc2s1)c1ccco1 | – | – | – | – | – | – | ·
CC(C)=CCc1c(O)ccc2c1OC(c1ccc(O)c(O)c1)CC2=O (stereo unspecified) | 64 | · | – | – | – | – | –
COc1ccc(-c2csc(N=C(N)N)n2)cc1 | 81.9 | – | – | – | – | – | –
CN(C)S(=O)(=O)c1ccc(NC(=O)c2cc3ccccc3o2)cc1 | 75 | – | – | – | – | – | –
COc1cc(/C=N/NC(=O)c2cc(-c3ccccc3)nc3ccccc23)ccc1O | – | – | – | – | – | – | ·
CCOC(=O)C(Cc1ccc(O)cc1)NC(=O)CCc1c[nH]c2ccccc12 (stereo unspecified) | 51.0 | – | – | – | – | – | –
CCC(C)C(NC(=O)C1CCC(C)CC1)C(=O)Nc1cc(OC)ccc1OC (stereo unspecified) | – | – | – | – | – | – | ·
N#Cc1nc(-c2ccccc2Cl)oc1NCC1CCCO1 (stereo unspecified) | 60.0 | · | – | – | – | – | –
